Results from ChEMBL document CHEMBL4689842, “EUbOPEN Chemogenomics Library wave 1” (2021).

System: U2OS
Test: Multiplex assay against U2OS
Type: toxicity, cell-based
Details: human
Method in brief: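 Cells stained live at seeding with Hoechst33342, BioTracker Green Microtubule Cytoskeleton Dye, MitoTracker Red and Annexin V Alexa Fluor 680 were imaged on a CQ1 microscope at 37°C and 5% CO2 after compound addition. Their classification by CellPathfinder machine-learning gating ran from Hoechst high-intensity objects versus normal cells, to healthy, pyknosed or fragmented nuclei among normal cells, to mitotic or apoptotic among pyknosed cells. Tubulin, mitochondrial-mass and membrane-permeability phenotypes are per cents of healthy-nucleus cells.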

[1] = 12 h, 1 µM, compound concentration 1 uM, replicate 1
[2] = 12 h, 1 µM, compound concentration 1 uM, replicate 2
[3] = 12 h, 10 µM, compound concentration 10 uM, replicate 1
[4] = 12 h, 10 µM, compound concentration 10 uM, replicate 2
[5] = 24 h, 1 µM, compound concentration 1 uM, replicate 1
[6] = 24 h, 1 µM, compound concentration 1 uM, replicate 2
[7] = 24 h, 10 µM, compound concentration 10 uM, replicate 1
[8] = 24 h, 10 µM, compound concentration 10 uM, replicate 2
[9] = 48 h, 1 µM, compound concentration 1 uM, replicate 1
[10] = 48 h, 1 µM, compound concentration 1 uM, replicate 2
[11] = 48 h, 10 µM, compound concentration 10 uM, replicate 1
[12] = 48 h, 10 µM, compound concentration 10 uM, replicate 2

Question: Which “Population Apoptotic (%)” value [1] does the source give for `CCCSc1nc(N[C@@H]2C[C@H]2c2ccc(F)c(F)c2)c2nnn([C@@H]3C[C@H](OCCO)[C@@H](O)[C@H]3O)c2n1` [TICAGRELOR] here?
Answer: 23%

Question: And the “Population Fragmented Nuclei (%)” value [1]?
Answer: 11%

Question: And the “Population Healthy Nuclei (%)” value [1]?
Answer: 74%

Question: What about the “Population Hoechst High Intensity Objects (%)” value [1] of the same molecule?
Answer: 6%

Question: And the “Population Membrane Permeable-Phenotype (%)” value [1]?
Answer: 4%

Question: And the “Population Mitochondria Different-Phenotype (%)” value [1]?
Answer: 21%

Question: And the “Population Mitotic Cells (%)” value [1]?
Answer: 76%

Question: And the “Population Normal (%)” value [1]?
Answer: 93%

Question: And the “Population Pyknosed Nuclei (%)” value [1]?
Answer: 14%

Question: And the “Population Tubulin-Different-Phenotype (%)” value [1]?
Answer: 10%

Question: What about the “Total Cell Count” value [1] of the same molecule?
Answer: 116

Question: And the “Population Apoptotic (%)” value [2]?
Answer: 66%

Question: And the “Population Fragmented Nuclei (%)” value [2]?
Answer: 1%

Question: What about the “Population Healthy Nuclei (%)” value [2] of the same molecule?
Answer: 93%

Question: And the “Population Hoechst High Intensity Objects (%)” value [2]?
Answer: 5%

Question: And the “Population Membrane Permeable-Phenotype (%)” value [2]?
Answer: 5%

Question: What about the “Population Mitochondria Different-Phenotype (%)” value [2] of the same molecule?
Answer: 18%

Question: And the “Population Mitotic Cells (%)” value [2]?
Answer: 33%

Question: What about the “Population Normal (%)” value [2] of the same molecule?
Answer: 94%

Question: And the “Population Pyknosed Nuclei (%)” value [2]?
Answer: 4%

Question: And the “Population Tubulin-Different-Phenotype (%)” value [2]?
Answer: 13%

Question: And the “Total Cell Count” value [2]?
Answer: 82

Question: And the “Population Apoptotic (%)” value [3]?
Answer: 87%

Question: What about the “Population Fragmented Nuclei (%)” value [3] of the same molecule?
Answer: 16%

Question: What about the “Population Healthy Nuclei (%)” value [3] of the same molecule?
Answer: 64%

Question: What about the “Population Hoechst High Intensity Objects (%)” value [3] of the same molecule?
Answer: 7%

Question: What about the “Population Membrane Permeable-Phenotype (%)” value [3] of the same molecule?
Answer: 37%

Question: And the “Population Mitochondria Different-Phenotype (%)” value [3]?
Answer: 99%

Question: What about the “Population Mitotic Cells (%)” value [3] of the same molecule?
Answer: 12%

Question: And the “Population Normal (%)” value [3]?
Answer: 92%

Question: What about the “Population Pyknosed Nuclei (%)” value [3] of the same molecule?
Answer: 19%

Question: And the “Population Tubulin-Different-Phenotype (%)” value [3]?
Answer: 100%

Question: What about the “Total Cell Count” value [3] of the same molecule?
Answer: 125

Question: And the “Population Apoptotic (%)” value [4]?
Answer: 75%

Question: And the “Population Fragmented Nuclei (%)” value [4]?
Answer: 7%

Question: What about the “Population Healthy Nuclei (%)” value [4] of the same molecule?
Answer: 79%

Question: And the “Population Hoechst High Intensity Objects (%)” value [4]?
Answer: 11%

Question: And the “Population Membrane Permeable-Phenotype (%)” value [4]?
Answer: 43%

Question: And the “Population Mitochondria Different-Phenotype (%)” value [4]?
Answer: 98%

Question: And the “Population Mitotic Cells (%)” value [4]?
Answer: 25%

Question: What about the “Population Normal (%)” value [4] of the same molecule?
Answer: 88%

Question: And the “Population Pyknosed Nuclei (%)” value [4]?
Answer: 12%

Question: And the “Population Tubulin-Different-Phenotype (%)” value [4]?
Answer: 96%

Question: What about the “Total Cell Count” value [4] of the same molecule?
Answer: 67

Question: What about the “Population Apoptotic (%)” value [5] of the same molecule?
Answer: 9%

Question: What about the “Population Fragmented Nuclei (%)” value [5] of the same molecule?
Answer: 7%

Question: And the “Population Healthy Nuclei (%)” value [5]?
Answer: 84%

Question: What about the “Population Hoechst High Intensity Objects (%)” value [5] of the same molecule?
Answer: 7%

Question: And the “Population Membrane Permeable-Phenotype (%)” value [5]?
Answer: 3%

Question: What about the “Population Mitochondria Different-Phenotype (%)” value [5] of the same molecule?
Answer: 10%

Question: And the “Population Mitotic Cells (%)” value [5]?
Answer: 90%

Question: And the “Population Normal (%)” value [5]?
Answer: 92%

Question: What about the “Population Pyknosed Nuclei (%)” value [5] of the same molecule?
Answer: 7%

Question: And the “Population Tubulin-Different-Phenotype (%)” value [5]?
Answer: 6%

Question: What about the “Total Cell Count” value [5] of the same molecule?
Answer: 116

Question: What about the “Population Apoptotic (%)” value [6] of the same molecule?
Answer: 57%

Question: What about the “Population Fragmented Nuclei (%)” value [6] of the same molecule?
Answer: 3%

Question: What about the “Population Healthy Nuclei (%)” value [6] of the same molecule?
Answer: 87%

Question: And the “Population Hoechst High Intensity Objects (%)” value [6]?
Answer: 2%

Question: What about the “Population Membrane Permeable-Phenotype (%)” value [6] of the same molecule?
Answer: 4%

Question: What about the “Population Mitochondria Different-Phenotype (%)” value [6] of the same molecule?
Answer: 20%

Question: What about the “Population Mitotic Cells (%)” value [6] of the same molecule?
Answer: 42%

Question: What about the “Population Normal (%)” value [6] of the same molecule?
Answer: 97%

Question: What about the “Population Pyknosed Nuclei (%)” value [6] of the same molecule?
Answer: 8%

Question: What about the “Population Tubulin-Different-Phenotype (%)” value [6] of the same molecule?
Answer: 11%

Question: And the “Total Cell Count” value [6]?
Answer: 81

Question: And the “Population Apoptotic (%)” value [7]?
Answer: 94%

Question: And the “Population Fragmented Nuclei (%)” value [7]?
Answer: 18%

Question: What about the “Population Healthy Nuclei (%)” value [7] of the same molecule?
Answer: 58%

Question: And the “Population Hoechst High Intensity Objects (%)” value [7]?
Answer: 6%

Question: And the “Population Membrane Permeable-Phenotype (%)” value [7]?
Answer: 55%

Question: And the “Population Mitochondria Different-Phenotype (%)” value [7]?
Answer: 100%

Question: What about the “Population Mitotic Cells (%)” value [7] of the same molecule?
Answer: 5%

Question: What about the “Population Normal (%)” value [7] of the same molecule?
Answer: 93%

Question: What about the “Population Pyknosed Nuclei (%)” value [7] of the same molecule?
Answer: 22%

Question: What about the “Total Cell Count” value [7] of the same molecule?
Answer: 155

Question: What about the “Population Apoptotic (%)” value [8] of the same molecule?
Answer: 83%

Question: And the “Population Fragmented Nuclei (%)” value [8]?
Answer: 7%

Question: And the “Population Healthy Nuclei (%)” value [8]?
Answer: 73%

Question: And the “Population Hoechst High Intensity Objects (%)” value [8]?
Answer: 8%

Question: What about the “Population Membrane Permeable-Phenotype (%)” value [8] of the same molecule?
Answer: 65%

Question: And the “Population Mitochondria Different-Phenotype (%)” value [8]?
Answer: 97%

Question: And the “Population Mitotic Cells (%)” value [8]?
Answer: 16%

Question: And the “Population Normal (%)” value [8]?
Answer: 91%

Question: And the “Population Pyknosed Nuclei (%)” value [8]?
Answer: 19%

Question: And the “Population Tubulin-Different-Phenotype (%)” value [8]?
Answer: 97%

Question: What about the “Total Cell Count” value [8] of the same molecule?
Answer: 80

Question: And the “Population Apoptotic (%)” value [9]?
Answer: 69%

Question: And the “Population Fragmented Nuclei (%)” value [9]?
Answer: 6%

Question: What about the “Population Healthy Nuclei (%)” value [9] of the same molecule?
Answer: 87%

Question: And the “Population Hoechst High Intensity Objects (%)” value [9]?
Answer: 4%

Question: And the “Population Mitochondria Different-Phenotype (%)” value [9]?
Answer: 7%

Question: What about the “Population Mitotic Cells (%)” value [9] of the same molecule?
Answer: 30%

Question: What about the “Population Normal (%)” value [9] of the same molecule?
Answer: 95%

Question: And the “Population Pyknosed Nuclei (%)” value [9]?
Answer: 5%

Question: And the “Population Tubulin-Different-Phenotype (%)” value [9]?
Answer: 3%

Question: What about the “Total Cell Count” value [9] of the same molecule?
Answer: 107

Question: What about the “Population Apoptotic (%)” value [10] of the same molecule?
Answer: 25%

Question: What about the “Population Fragmented Nuclei (%)” value [10] of the same molecule?
Answer: 4%

Question: And the “Population Healthy Nuclei (%)” value [10]?
Answer: 88%

Question: What about the “Population Hoechst High Intensity Objects (%)” value [10] of the same molecule?
Answer: 3%

Question: And the “Population Membrane Permeable-Phenotype (%)” value [10]?
Answer: 2%

Question: And the “Population Mitochondria Different-Phenotype (%)” value [10]?
Answer: 12%

Question: What about the “Population Mitotic Cells (%)” value [10] of the same molecule?
Answer: 75%

Question: What about the “Population Normal (%)” value [10] of the same molecule?
Answer: 96%

Question: What about the “Population Pyknosed Nuclei (%)” value [10] of the same molecule?
Answer: 6%

Question: What about the “Population Tubulin-Different-Phenotype (%)” value [10] of the same molecule?
Answer: 9%

Question: And the “Total Cell Count” value [10]?
Answer: 74

Question: And the “Population Apoptotic (%)” value [11]?
Answer: 89%

Question: And the “Population Fragmented Nuclei (%)” value [11]?
Answer: 25%

Question: And the “Population Healthy Nuclei (%)” value [11]?
Answer: 38%

Question: What about the “Population Hoechst High Intensity Objects (%)” value [11] of the same molecule?
Answer: 8%

Question: And the “Population Membrane Permeable-Phenotype (%)” value [11]?
Answer: 60%

Question: And the “Population Mitochondria Different-Phenotype (%)” value [11]?
Answer: 94%

Question: What about the “Population Mitotic Cells (%)” value [11] of the same molecule?
Answer: 10%

Question: What about the “Population Normal (%)” value [11] of the same molecule?
Answer: 91%

Question: And the “Population Pyknosed Nuclei (%)” value [11]?
Answer: 36%

Question: What about the “Population Tubulin-Different-Phenotype (%)” value [11] of the same molecule?
Answer: 98%

Question: What about the “Total Cell Count” value [11] of the same molecule?
Answer: 230

Question: And the “Population Apoptotic (%)” value [12]?
Answer: 71%

Question: And the “Population Fragmented Nuclei (%)” value [12]?
Answer: 17%

Question: And the “Population Healthy Nuclei (%)” value [12]?
Answer: 60%

Question: And the “Population Hoechst High Intensity Objects (%)” value [12]?
Answer: 11%

Question: And the “Population Membrane Permeable-Phenotype (%)” value [12]?
Answer: 74%

Question: And the “Population Mitochondria Different-Phenotype (%)” value [12]?
Answer: 97%

Question: And the “Population Mitotic Cells (%)” value [12]?
Answer: 28%

Question: And the “Population Normal (%)” value [12]?
Answer: 88%

Question: And the “Population Pyknosed Nuclei (%)” value [12]?
Answer: 21%

Question: And the “Population Tubulin-Different-Phenotype (%)” value [12]?
Answer: 97%

Question: And the “Total Cell Count” value [12]?
Answer: 130
